# According to ChEMBL document CHEMBL1124416, “5-(1-piperazinyl)-1H-1,2,4-triazol-3-amines as antihypertensive agents” (1989):
# System: Rattus norvegicus
# Assay: The antihypertensive activity was assessed by measuring the heart rate in rats when administered at 50 mg/kg
# Type: functional
# Conditions: not given
# Method in brief: (§1)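 16-week-old male SH rats (Okamoto) were dosed by oral gavage in 3% starch in normal saline (2 mL/kg), plus an oral saline load of 25 mL/kg. They were redosed at 24 h without the saline load. MABP and HR were taken by direct femoral arterial puncture under local anesthesia 4 h after the second dose. HR was rounded to 10 bpm.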
row,SMILES,HR [beats min-1]
1,Nc1n[nH]c(N2CCN(Cc3ccco3)CC2)n1,370
2,CN(C)c1ccc(CN2CCN(c3n[nH]c(N)n3)CC2)cc1,440
3,Nc1n[nH]c(N2CCN(CC3CCCC3)CC2)n1,440
4,Nc1n[nH]c(N2CCN(CCCc3ccccc3)CC2)n1,520
5,Cc1ccc(CN2CCN(c3n[nH]c(N)n3)CC2)cc1,350
6,Nc1n[nH]c(N2CCN(Cc3ccccc3F)CC2)n1,330
7,CN1CCN(c2n[nH]c(N)n2)CC1,440

# System: Rattus norvegicus
# Assay: The antihypertensive activity was assessed by measuring the mean arterial blood pressure in rats when administered at 30 mg/kg
# Type: functional
# Conditions: not given
# Method in brief: as §1
row,SMILES,MABP [mmHg]
1,Nc1n[nH]c(N2CCN(Cc3ccco3)CC2)n1,115

# System: Rattus norvegicus
# Assay: The antihypertensive activity at 100 mg/kg administered perorally was assessed by measuring the mean arterial blood pressure (MABP) in rats
# Type: functional
# Conditions: route oral
# Method in brief: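 Male SH rats (Okamoto, 16 weeks old) got 100 mg/kg by oral gavage in 3% starch in normal saline (2 mL/kg), then an oral 25 mL/kg saline load. They were redosed at 24 h without the load. MABP and HR were taken by direct femoral arterial puncture under local anesthesia 4 h after the second dose, in one to three rats per compound. Active: one rat reduced to 116 mmHg, or a two-rat average reduced to 122 mmHg.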
row,SMILES,HR [beats min-1]
1,CN1CCN(c2n[nH]c(N)n2)CC1,400

# System: Rattus norvegicus
# Assay: The antihypertensive activity was assessed by measuring the heart rate in rats when administered at 10 mg/kg
# Type: functional
# Conditions: not given
# Method in brief: as §1
row,SMILES,HR [beats min-1]
1,Nc1n[nH]c(N2CCN(Cc3ccco3)CC2)n1,440
2,Nc1n[nH]c(N2CCN(CCc3ccccc3)CC2)n1,440
3,Nc1n[nH]c(N2CCN(Cc3ccccc3)CC2)n1,400

# System: Rattus norvegicus
# Assay: The antihypertensive activity was assessed by measuring the mean arterial blood pressure in rats when administered at 10 mg/kg
# Type: functional
# Conditions: not given
# Method in brief: as §1
row,SMILES,MABP [mmHg]
1,Nc1n[nH]c(N2CCN(Cc3ccco3)CC2)n1,153
2,Nc1n[nH]c(N2CCN(CCc3ccccc3)CC2)n1,142
3,Nc1n[nH]c(N2CCN(Cc3ccccc3)CC2)n1,118

# System: Rattus norvegicus
# Assay: The antihypertensive activity was assessed by measuring the heart rate in rats when administered at 30 mg/kg
# Type: functional
# Conditions: not given
# Method in brief: as §1
row,SMILES,HR [beats min-1]
1,Nc1n[nH]c(N2CCN(Cc3ccco3)CC2)n1,440

# Species: Rattus norvegicus
# Type: functional, Artery
# Conditions: dose 100 mg/kg; route oral
row,SMILES,MABP [mmHg]
1,N#Cc1ccc(CN2CCN(c3nc(N)n[nH]3)CC2)cc1,127
2,Nc1n[nH]c(N2CCN(Cc3ccco3)CC2)n1,114
3,CN(C)c1ccc(CN2CCN(c3n[nH]c(N)n3)CC2)cc1Br,116
4,CN(C)c1ccc(CN2CCN(c3n[nH]c(N)n3)CC2)cc1,111
5,Nc1n[nH]c(N2CCN(C(c3ccccc3)c3ccc(Cl)cc3)CC2)n1 (stereo unspecified),115
6,Nc1n[nH]c(N2CCN(Cc3ccncc3)CC2)n1,142
7,COc1ccccc1N1CCN(c2n[nH]c(N)n2)CC1,157
8,Nc1n[nH]c(N2CCN(CC3CCCCC3)CC2)n1,123
9,CN(C)CCCN1CCN(c2n[nH]c(N)n2)CC1,140
10,Nc1n[nH]c(N2CCN(CC3CC3)CC2)n1,104
11,Cc1cc(C)c(CN2CCN(c3n[nH]c(N)n3)CC2)c(C)c1,137
12,Cc1ccc(C)c(CN2CCN(c3n[nH]c(N)n3)CC2)c1,139
13,COc1ccc(CN2CCN(c3n[nH]c(N)n3)CC2)c(OC)c1OC,147
14,Nc1n[nH]c(N2CCN(CC3CCCC3)CC2)n1,114
15,Nc1n[nH]c(N2CCN(c3ccccn3)CC2)n1,133
16,CC(c1ccccc1)N1CCN(c2n[nH]c(N)n2)CC1 (stereo unspecified),136
17,Nc1n[nH]c(N2CCN(Cc3c(Cl)cccc3Cl)CC2)n1,140
18,Nc1n[nH]c(N2CCN(CCc3ccccc3)CC2)n1,77
19,Nc1n[nH]c(N2CCN(c3ccc(F)cc3)CC2)n1,151
20,Nc1n[nH]c(N2CCN(Cc3cccc(C(F)(F)F)c3)CC2)n1,129
21,Nc1n[nH]c(N2CCN(CCCc3ccccc3)CC2)n1,93
22,CCCCc1ccc(CN2CCN(c3n[nH]c(N)n3)CC2)cc1,136
23,Nc1n[nH]c(N2CCN(C(=O)c3ccc(-c4ccccc4)cc3)CC2)n1,138
24,Nc1n[nH]c(N2CCN(C/C=C/c3ccccc3)CC2)n1,101
25,Nc1n[nH]c(N2CCN(Cc3ccc4ccccc4n3)CC2)n1,121

row,SMILES,MABP [mmHg]
1,CN(C)c1ccc(CN2CCN(c3n[nH]c(N)n3)CC2)c(Cl)c1,120
2,CC(=O)N1CCN(c2n[nH]c(N)n2)CC1,142
3,Nc1n[nH]c(N2CCN(Cc3ccccc3)CC2)n1,102
4,Nc1n[nH]c(N2CCN(c3ccccc3)CC2)n1,128
5,Cc1ccc(CN2CCN(c3n[nH]c(N)n3)CC2)cc1,112
6,Cc1ccccc1CN1CCN(c2n[nH]c(N)n2)CC1,131
7,CC(C)(C)c1ccc(CN2CCN(c3n[nH]c(N)n3)CC2)cc1,130
8,Nc1n[nH]c(N2CCN(C(=O)c3ccco3)CC2)n1,142
9,Nc1n[nH]c(N2CCN(Cc3ccc(F)cc3)CC2)n1,97
10,Nc1n[nH]c(N2CCN(Cc3ccccc3F)CC2)n1,97
11,Nc1n[nH]c(N2CCN(Cc3ccc(Cl)c(Cl)c3)CC2)n1,95
12,Cc1cccc(CN2CCN(c3n[nH]c(N)n3)CC2)c1,132
13,CC(C)(C)c1ccc(C(=O)N2CCN(c3n[nH]c(N)n3)CC2)cc1,141
14,Nc1n[nH]c(N2CCN(Cc3ccccc3[N+](=O)[O-])CC2)n1,135
15,Nc1n[nH]c(N2CCN(CCCOc3ccccc3)CC2)n1,89
16,CN1CCN(c2n[nH]c(N)n2)CC1,116
17,CC(C)C(=O)N1CCN(c2n[nH]c(N)n2)CC1,141
18,Nc1ccc(CN2CCN(c3n[nH]c(N)n3)CC2)cc1,109
19,Nc1n[nH]c(N2CCN(Cc3ccc(F)cc3Cl)CC2)n1,145
20,C=CCN1CCN(c2nc(N)n[nH]2)CC1,96
21,COc1cc(CN2CCN(c3n[nH]c(N)n3)CC2)cc(OC)c1OC,132
22,Nc1n[nH]c(N2CCN(CCNCc3ccncc3)CC2)n1,144
23,Br.Br.Nc1n[nH]c(N2CCNCC2)n1,92
24,Cl.Cl.Nc1n[nH]c(N2CCN(Cc3cccc4ccccc34)CC2)n1,133
25,Clc1cccc(Cl)c1NC1=NCCN1 [CLONIDINE],102

# System: Rattus norvegicus
# Assay: The antihypertensive activity was assessed by measuring the mean arterial blood pressure in rats when administered at 50 mg/kg
# Type: functional
# Conditions: not given
# Method in brief: as §1
row,SMILES,MABP [mmHg]
1,Nc1n[nH]c(N2CCN(Cc3ccco3)CC2)n1,102
2,CN(C)c1ccc(CN2CCN(c3n[nH]c(N)n3)CC2)cc1,129
3,Nc1n[nH]c(N2CCN(CC3CCCC3)CC2)n1,117
4,Nc1n[nH]c(N2CCN(CCCc3ccccc3)CC2)n1,95
5,Cc1ccc(CN2CCN(c3n[nH]c(N)n3)CC2)cc1,70
6,Nc1n[nH]c(N2CCN(Cc3ccccc3F)CC2)n1,79
7,CN1CCN(c2n[nH]c(N)n2)CC1,133

# System: Rattus norvegicus
# Assay: Assessment of antihypertensive activity at 100 mg/kg administered perorally by measuring the heart rate in rats
# Type: functional
# Conditions: route oral
row,SMILES,HR [beats min-1]
1,N#Cc1ccc(CN2CCN(c3nc(N)n[nH]3)CC2)cc1,420
2,Nc1n[nH]c(N2CCN(Cc3ccco3)CC2)n1,410
3,CN(C)c1ccc(CN2CCN(c3n[nH]c(N)n3)CC2)cc1Br,320
4,CN(C)c1ccc(CN2CCN(c3n[nH]c(N)n3)CC2)cc1,380
5,Nc1n[nH]c(N2CCN(C(c3ccccc3)c3ccc(Cl)cc3)CC2)n1 (stereo unspecified),350
6,Nc1n[nH]c(N2CCN(Cc3ccncc3)CC2)n1,380
7,COc1ccccc1N1CCN(c2n[nH]c(N)n2)CC1,440
8,Nc1n[nH]c(N2CCN(CC3CCCCC3)CC2)n1,420
9,CN(C)CCCN1CCN(c2n[nH]c(N)n2)CC1,420
10,Nc1n[nH]c(N2CCN(CC3CC3)CC2)n1,390
11,Cc1cc(C)c(CN2CCN(c3n[nH]c(N)n3)CC2)c(C)c1,430
12,Cc1ccc(C)c(CN2CCN(c3n[nH]c(N)n3)CC2)c1,400
13,COc1ccc(CN2CCN(c3n[nH]c(N)n3)CC2)c(OC)c1OC,420
14,Nc1n[nH]c(N2CCN(c3ccccn3)CC2)n1,430
15,CC(c1ccccc1)N1CCN(c2n[nH]c(N)n2)CC1 (stereo unspecified),370
16,Nc1n[nH]c(N2CCN(Cc3c(Cl)cccc3Cl)CC2)n1,400
17,Nc1n[nH]c(N2CCN(CCc3ccccc3)CC2)n1,330
18,Nc1n[nH]c(N2CCN(c3ccc(F)cc3)CC2)n1,420
19,Nc1n[nH]c(N2CCN(Cc3cccc(C(F)(F)F)c3)CC2)n1,390
20,Nc1n[nH]c(N2CCN(CCCc3ccccc3)CC2)n1,380
21,CCCCc1ccc(CN2CCN(c3n[nH]c(N)n3)CC2)cc1,360
22,Nc1n[nH]c(N2CCN(C(=O)c3ccc(-c4ccccc4)cc3)CC2)n1,400
23,Nc1n[nH]c(N2CCN(C/C=C/c3ccccc3)CC2)n1,430
24,Nc1n[nH]c(N2CCN(Cc3ccc4ccccc4n3)CC2)n1,440

row,SMILES,HR [beats min-1]
1,CN(C)c1ccc(CN2CCN(c3n[nH]c(N)n3)CC2)c(Cl)c1,400
2,CC(=O)N1CCN(c2n[nH]c(N)n2)CC1,440
3,Nc1n[nH]c(N2CCN(Cc3ccccc3)CC2)n1,360
4,Nc1n[nH]c(N2CCN(c3ccccc3)CC2)n1,340
5,Cc1ccc(CN2CCN(c3n[nH]c(N)n3)CC2)cc1,340
6,Cc1ccccc1CN1CCN(c2n[nH]c(N)n2)CC1,410
7,CC(C)(C)c1ccc(CN2CCN(c3n[nH]c(N)n3)CC2)cc1,350
8,Nc1n[nH]c(N2CCN(C(=O)c3ccco3)CC2)n1,410
9,Nc1n[nH]c(N2CCN(Cc3ccc(F)cc3)CC2)n1,360
10,Nc1n[nH]c(N2CCN(Cc3ccccc3F)CC2)n1,350
11,Nc1n[nH]c(N2CCN(Cc3ccc(Cl)c(Cl)c3)CC2)n1,330
12,Cc1cccc(CN2CCN(c3n[nH]c(N)n3)CC2)c1,440
13,CC(C)(C)c1ccc(C(=O)N2CCN(c3n[nH]c(N)n3)CC2)cc1,400
14,Nc1n[nH]c(N2CCN(Cc3ccccc3[N+](=O)[O-])CC2)n1,430
15,Nc1n[nH]c(N2CCN(CCCOc3ccccc3)CC2)n1,310
16,CC(C)C(=O)N1CCN(c2n[nH]c(N)n2)CC1,410
17,Nc1ccc(CN2CCN(c3n[nH]c(N)n3)CC2)cc1,380
18,Nc1n[nH]c(N2CCN(Cc3ccc(F)cc3Cl)CC2)n1,410
19,C=CCN1CCN(c2nc(N)n[nH]2)CC1,360
20,COc1cc(CN2CCN(c3n[nH]c(N)n3)CC2)cc(OC)c1OC,440
21,Nc1n[nH]c(N2CCN(CCNCc3ccncc3)CC2)n1,440
22,Br.Br.Nc1n[nH]c(N2CCNCC2)n1,410
23,Cl.Cl.Nc1n[nH]c(N2CCN(Cc3cccc4ccccc34)CC2)n1,350
24,Clc1cccc(Cl)c1NC1=NCCN1 [CLONIDINE],180
